In ChEMBL document CHEMBL4387722:

Key:
[1] = target: T1, Phosphotyrosine protein phosphatase (Mycobacterium tuberculosis, UniProt A0A045ISB3); test: Inhibition of Mycobacterium tuberculosis His-tagged PtpB expressed in Escherichia coli Rosetta 2 (DE3) using pNPP as substrate after 30 mins by spectrophotometric method
T1 sequence (A0A045ISB3 whole entry): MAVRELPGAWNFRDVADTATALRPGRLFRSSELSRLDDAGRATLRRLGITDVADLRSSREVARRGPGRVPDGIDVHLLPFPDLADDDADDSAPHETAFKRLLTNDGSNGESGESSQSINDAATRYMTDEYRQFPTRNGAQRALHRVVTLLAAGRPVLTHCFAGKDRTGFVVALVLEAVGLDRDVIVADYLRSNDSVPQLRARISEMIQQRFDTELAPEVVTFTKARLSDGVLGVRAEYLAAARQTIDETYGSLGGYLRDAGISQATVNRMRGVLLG

[2] = target: T2, Tyrosine-protein phosphatase non-receptor type 1 (Homo sapiens, UniProt P18031); test: Inhibition of human PTPN1 expressed in Escherichia coli Rosetta 2 (DE3) using pNPP as substrate after 45 mins by spectrophotometric method
T2 sequence (P18031 whole entry): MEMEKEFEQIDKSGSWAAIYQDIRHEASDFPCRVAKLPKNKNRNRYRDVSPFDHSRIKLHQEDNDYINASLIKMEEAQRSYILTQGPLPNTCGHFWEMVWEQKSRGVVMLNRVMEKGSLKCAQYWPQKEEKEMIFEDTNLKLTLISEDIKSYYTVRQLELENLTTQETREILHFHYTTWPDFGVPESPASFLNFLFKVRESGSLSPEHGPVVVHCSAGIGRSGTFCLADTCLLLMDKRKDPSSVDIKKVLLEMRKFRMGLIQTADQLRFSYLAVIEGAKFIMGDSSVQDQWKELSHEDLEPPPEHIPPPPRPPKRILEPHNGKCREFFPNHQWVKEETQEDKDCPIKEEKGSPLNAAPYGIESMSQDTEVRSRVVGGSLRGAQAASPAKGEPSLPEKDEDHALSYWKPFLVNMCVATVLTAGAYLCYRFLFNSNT

[3] = target: T3, Tyrosine-protein phosphatase non-receptor type 2 (Homo sapiens, UniProt P17706); test: Inhibition of human PTPN2 expressed in Escherichia coli Rosetta 2 (DE3) using pNPP as substrate after 45 mins by spectrophotometric method
T3 sequence (P17706 whole entry): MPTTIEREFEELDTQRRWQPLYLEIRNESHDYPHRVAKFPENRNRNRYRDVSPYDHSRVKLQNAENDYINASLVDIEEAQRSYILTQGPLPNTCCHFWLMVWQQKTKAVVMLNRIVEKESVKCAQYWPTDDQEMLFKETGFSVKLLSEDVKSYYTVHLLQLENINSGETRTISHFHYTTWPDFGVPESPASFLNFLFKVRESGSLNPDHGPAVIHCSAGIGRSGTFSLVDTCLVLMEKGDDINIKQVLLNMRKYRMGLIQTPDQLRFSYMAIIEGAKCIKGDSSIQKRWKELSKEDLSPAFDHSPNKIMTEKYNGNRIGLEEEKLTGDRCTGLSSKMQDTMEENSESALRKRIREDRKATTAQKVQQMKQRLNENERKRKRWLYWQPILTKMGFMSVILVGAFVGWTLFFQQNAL

[4] = target: T4, Tyrosine-protein phosphatase non-receptor type 5 (Homo sapiens, UniProt P54829); test: Inhibition of human PTPN5 expressed in Escherichia coli Rosetta 2 (DE3) using pNPP as substrate after 45 mins by spectrophotometric method
T4 sequence (P54829 whole entry): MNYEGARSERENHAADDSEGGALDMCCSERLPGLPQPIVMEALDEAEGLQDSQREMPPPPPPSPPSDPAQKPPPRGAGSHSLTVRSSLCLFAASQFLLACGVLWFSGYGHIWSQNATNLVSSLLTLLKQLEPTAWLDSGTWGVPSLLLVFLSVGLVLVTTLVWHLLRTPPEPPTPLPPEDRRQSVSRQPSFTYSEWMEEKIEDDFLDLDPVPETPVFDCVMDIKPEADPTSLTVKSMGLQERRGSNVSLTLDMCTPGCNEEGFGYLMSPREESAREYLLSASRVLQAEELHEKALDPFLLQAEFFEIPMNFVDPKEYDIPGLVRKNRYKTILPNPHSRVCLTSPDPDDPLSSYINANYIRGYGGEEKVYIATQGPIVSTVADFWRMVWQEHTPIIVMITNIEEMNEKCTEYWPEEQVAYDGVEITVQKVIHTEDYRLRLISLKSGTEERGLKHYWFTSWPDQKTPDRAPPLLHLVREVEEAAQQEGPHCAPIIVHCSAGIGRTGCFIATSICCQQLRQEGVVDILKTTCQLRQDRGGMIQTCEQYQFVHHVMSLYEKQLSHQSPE

[5] = system: Mycobacterium tuberculosis; test: Antitubercular activity against Mycobacterium tuberculosis H37Rv after 5 days at 200 uM relative to control; assay type: functional; details: 120 h
Procedure, shortened: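 M. tuberculosis grown in liquid culture with compound at a fixed 200 μM for 5 days. Growth inhibition expressed as percent of control.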

[6] = Inhibition of refolded rhodanese (unknown origin) preincubated with Escherichia coli GroEL/GroES for 60 mins by measuring rhodanese enzyme activity followed by compound addition by Fe(SCN)3 dye based spectrometric analysis; set-up: species or system Homo sapiens
[7] = target: T5, Malate dehydrogenase, mitochondrial (Sus scrofa, UniProt P00346); test: Inhibition of refolded pig heart mitochondrial MDH preincubated with Escherichia coli GroEL/GroES for 45 mins using sodium mesoxalate as substrate followed by compound addition and measured after 20 to 30 mins by spectrometric analysis
T5 sequence (P00346 whole entry): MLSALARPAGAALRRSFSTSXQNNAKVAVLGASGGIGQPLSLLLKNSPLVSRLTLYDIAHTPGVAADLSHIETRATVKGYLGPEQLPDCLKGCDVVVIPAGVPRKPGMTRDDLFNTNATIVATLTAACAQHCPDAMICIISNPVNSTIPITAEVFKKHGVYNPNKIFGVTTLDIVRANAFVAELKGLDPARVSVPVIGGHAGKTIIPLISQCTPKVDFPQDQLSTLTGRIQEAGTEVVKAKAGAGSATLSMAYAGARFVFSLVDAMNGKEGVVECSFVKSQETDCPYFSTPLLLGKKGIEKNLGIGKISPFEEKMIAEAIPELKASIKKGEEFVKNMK

E. coli GroEL/ES [8] = target: T6, E. coli GroEL/ES (Escherichia coli, UniProt P0A6F5); test: Inhibition of Escherichia coli GroEL expressed in Escherichia coli DH5alpha/Escherichia coli GroES expressed in Escherichia coli BL21 (DE3) assessed as reduction in GroEL/GroES-mediated denatured rhodanese refolding by measuring rhodanese enzyme activity after 45 mins by Fe(SCN)3 dye based spectrometric analysis
E. coli GroEL/ES [9] = target: T6, E. coli GroEL/ES; test: Inhibition of Escherichia coli GroEL expressed in Escherichia coliDH5alpha/Escherichia coli GroES expressed in Escherichia coli BL21 (DE3) assessed as reduction in GroEL/GroES-mediated denatured pig heart mitochondrial MDH refolding by measuring MDH enzyme activity using sodium mesoxalate as substrate after 20 to 40 mins by spectrometric analysis
HSP60/HSP10 = HSP60/HSP10 (Homo sapiens, UniProt P10809); test: Inhibition of human HSP60 expressed in Escherichia coli Rosetta 2(DE3)/human HSP10 expressed in Escherichia coli Rosetta 2(DE3) pLysS cells assessed as reduction in HSP60/HSP10-mediated denatured pig heart mitochondrial MDH refolding by measuring MDH enzyme activity using sodium mesoxalate as substrate after 40 to 60 mins by spectrometric analysis
[10] = Cytotoxicity against human THLE3 cells assessed as reduction in cell viability after 48 hrs by Alamar blue assay; assay type: cell-based
Procedure, shortened: (§1)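 Alamar Blue viability read-out. Human liver (THLE-3) and kidney (HEK 293) cells incubated with compound for 48 h. Tested in dose-response to derive CC50.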

[11] = Cytotoxicity against human HEK293 cells assessed as reduction in cell viability after 48 hrs by Alamar blue assay; assay type: cell-based; procedure, shortened: as §1
[12] = system: Mycobacterium tuberculosis; test: Antitubercular activity against Mycobacterium tuberculosis H37Rv after 5 days; assay type: functional, organism-based; details: 120 h

Sequence of HSP60/HSP10 (P10809 whole entry): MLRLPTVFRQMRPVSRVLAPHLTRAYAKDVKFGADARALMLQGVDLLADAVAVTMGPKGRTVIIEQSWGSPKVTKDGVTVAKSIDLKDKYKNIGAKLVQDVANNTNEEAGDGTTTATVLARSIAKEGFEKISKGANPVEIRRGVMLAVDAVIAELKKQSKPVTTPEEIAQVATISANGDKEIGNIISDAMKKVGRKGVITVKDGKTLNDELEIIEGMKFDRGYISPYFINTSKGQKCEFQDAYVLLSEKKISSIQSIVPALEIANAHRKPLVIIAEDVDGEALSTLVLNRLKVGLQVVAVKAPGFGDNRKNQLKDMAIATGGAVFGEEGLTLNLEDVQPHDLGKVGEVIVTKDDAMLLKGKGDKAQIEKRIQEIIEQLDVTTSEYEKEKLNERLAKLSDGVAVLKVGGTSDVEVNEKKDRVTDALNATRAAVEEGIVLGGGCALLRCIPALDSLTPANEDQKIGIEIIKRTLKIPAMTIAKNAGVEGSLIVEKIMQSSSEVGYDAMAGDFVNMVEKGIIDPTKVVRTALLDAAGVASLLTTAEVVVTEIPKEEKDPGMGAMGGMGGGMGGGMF
Sequence of HSP60/HSP10 (P61604 whole entry, further chain): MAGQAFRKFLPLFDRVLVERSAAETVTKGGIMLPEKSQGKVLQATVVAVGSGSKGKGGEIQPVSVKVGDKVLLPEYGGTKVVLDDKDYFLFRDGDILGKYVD
T6 sequence (P0A6F5 whole entry, looked up): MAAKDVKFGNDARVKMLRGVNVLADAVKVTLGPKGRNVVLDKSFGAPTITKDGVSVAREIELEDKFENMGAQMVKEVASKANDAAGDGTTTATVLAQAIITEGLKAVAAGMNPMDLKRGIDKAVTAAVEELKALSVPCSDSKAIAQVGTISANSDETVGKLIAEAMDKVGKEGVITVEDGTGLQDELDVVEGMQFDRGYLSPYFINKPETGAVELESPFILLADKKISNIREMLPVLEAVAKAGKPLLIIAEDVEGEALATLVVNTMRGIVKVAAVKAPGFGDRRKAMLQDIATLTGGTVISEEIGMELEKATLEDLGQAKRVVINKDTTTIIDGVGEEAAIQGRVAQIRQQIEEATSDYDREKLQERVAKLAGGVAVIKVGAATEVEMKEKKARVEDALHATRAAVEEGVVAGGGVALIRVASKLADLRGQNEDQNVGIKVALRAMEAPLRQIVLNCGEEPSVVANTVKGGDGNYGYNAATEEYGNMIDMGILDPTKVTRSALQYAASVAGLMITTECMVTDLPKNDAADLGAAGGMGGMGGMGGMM

Row | SMILES | IC50 [1] [µM] | IC50 [2] [µM] | IC50 [3] [µM] | IC50 [4] [µM] | inhibition at 200 µM [5] [%] | IC50 [6] [µM] | IC50 [7] [µM] | IC50 (E. coli GroEL/ES [8]) [µM] | IC50 (E. coli GroEL/ES [9]) [µM] | IC50 (HSP60/HSP10) [µM] | CC50 at 48 h [10] [µM] | CC50 at 48 h [11] [µM] | EC50 [12] [µM]
1 | O=S(=O)(Nc1ccc2oc(-c3ccccc3)nc2c1)c1ccc(Cl)cc1 | 56 | 44 | 35 | 26 | 0 | > 100 | > 63 | 149 | > 100 | > 100 | 40 | 65 | 
2 | Cc1ccc(S(=O)(=O)Nc2ccc(-c3nc4ccccc4o3)cc2)cc1 | 52 | 42 | 49 | 45 | 28 | > 100 | > 63 | 157 | > 100 | > 100 | 82 | 88 | 
3 | O=S(=O)(Nc1ccc2oc(-c3ccccc3)nc2c1)c1ccc(C(F)(F)F)cc1 | 26 | 36 | 44 | 27 | 0 | > 100 | > 63 | 159 | 64 | > 100 | 49 | 74 | 
4 | Cc1cccc(S(=O)(=O)Nc2ccc3oc(-c4ccccc4)nc3c2)c1 | 63 | 53 | 57 | 39 | 82 | > 100 | > 63 |  |  | > 100 | 38 | 69 | 161
5 | O=S(=O)(Nc1ccc(-c2nc3ccccc3o2)cc1)c1cccc(O)c1 | 79 | > 100 | > 100 | 84 | 61 | > 100 | > 63 |  |  | 62 | 97 | > 100 | 189
6 | COc1ccc(S(=O)(=O)Nc2ccc3oc(-c4ccccc4)nc3c2)cc1 | 73 | 46 | 50 | 37 | 75 | > 100 | > 63 |  |  | > 100 | 53 | 91 | 167
7 | O=S(=O)(Nc1ccc2oc(-c3ccccc3)nc2c1)c1cccc(F)c1 | 93 | 71 | > 100 | 42 | 56 | > 100 | > 63 |  |  | > 100 | 41 | 68 | > 200
8 | COc1cccc(S(=O)(=O)Nc2ccc(-c3nc4ccccc4o3)cc2)c1 | 67 | 51 | 67 | 48 | 74 | > 100 | > 63 |  |  | 80 | 84 | > 100 | 156
9 | O=S(=O)(Nc1ccc(-c2nc3ccccc3o2)cc1)c1ccc(O)cc1 | 93 | 70 | > 100 | 81 | 77 | > 100 | > 63 |  |  | 78 | > 100 | > 100 | > 200
10 | CS(=O)(=O)Nc1ccc(-c2nc3cc(NS(C)(=O)=O)ccc3o2)cc1 | > 100 | > 100 | > 100 | > 100 | 62 |  |  |  |  |  |  |  | > 200
11 | COc1ccc(S(=O)(=O)Nc2ccc(-c3nc4ccccc4o3)cc2)cc1 | 61 | 42 | 53 | 45 | 72 | > 100 | > 63 |  |  | > 100 | 86 | > 100 | 179
